Assay [1] concerns the target Thymidine phosphorylase (Escherichia coli K-12) (UniProt P07650). Description: Inhibition of Escherichia coli thymidine phosphorylase at 73.7 to 147.7 uM. A digest of the protocol:
(§1)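 Recombinant E. coli TP (0.00883 U per 0.2 ml) added to start a continuous spectrophotometric assay. Mix: 0.13 mM 5-nitro-2'-deoxyuridine substrate in 0.1 M potassium phosphate, pH 7.4, 25 °C, read at 355 nm in a microplate. Initial velocity compared with the mean of at least two no-inhibitor controls. Where derived, IC50 used at least five concentrations spanning the value.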

Assay [2] shares this target. Description: Inhibition of Escherichia coli thymidine phosphorylase at 158 uM. A digest of the protocol: as §1
The target is the same in assay [3]. Description: Inhibition of Escherichia coli thymidine phosphorylase at 66 uM. The gist of the method: as §1
For assay [4] the target is unchanged. Description: Inhibition of Escherichia coli thymidine phosphorylase at 163 uM. A digest of the protocol: as §1
Assay [5] shares this target. Description: Inhibition of Escherichia coli thymidine phosphorylase at 47.2 uM. A digest of the protocol: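 Recombinant E. coli TP; continuous spectrophotometric assay at 355 nm, 25 °C, 0.2 ml. Contains 0.13 mM 5-nitro-2'-deoxyuridine substrate in 0.1 M potassium phosphate pH 7.4. Reaction started with TP (0.00883 U/0.2 ml). Inhibitor added from stock. Initial velocity compared with the mean of at least two no-inhibitor controls.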

Assay [6] has as its target T1, Thymidine phosphorylase (Homo sapiens) (UniProt P19971).
T1 sequence (whole entry): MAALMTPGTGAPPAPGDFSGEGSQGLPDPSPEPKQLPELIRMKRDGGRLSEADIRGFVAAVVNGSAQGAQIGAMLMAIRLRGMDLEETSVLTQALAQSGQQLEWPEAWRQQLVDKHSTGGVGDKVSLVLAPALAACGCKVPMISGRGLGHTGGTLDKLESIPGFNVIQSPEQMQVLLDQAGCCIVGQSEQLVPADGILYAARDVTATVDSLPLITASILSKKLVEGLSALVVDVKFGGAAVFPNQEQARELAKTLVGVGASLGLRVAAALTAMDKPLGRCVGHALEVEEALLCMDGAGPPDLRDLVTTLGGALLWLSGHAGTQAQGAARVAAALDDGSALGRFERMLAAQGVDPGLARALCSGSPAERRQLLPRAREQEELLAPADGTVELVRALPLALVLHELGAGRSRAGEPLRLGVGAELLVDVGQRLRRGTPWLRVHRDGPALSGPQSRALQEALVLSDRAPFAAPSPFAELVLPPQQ
Description: Inhibition of human recombinant thymidine phosphorylase at 62.3 uM. The gist of the method: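 Recombinant human TP expressed in V79 Chinese hamster cells; continuous spectrophotometric assay at 355 nm, 25 °C. Uses 0.33 mM 5-nitro-2'-deoxyuridine substrate in 0.1 M potassium phosphate pH 7.4. Reaction started by adding enzyme. Inhibition taken from initial velocity relative to the mean of at least two no-inhibitor controls.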

Assay [7] concerns the target Thymidine phosphorylase (Escherichia coli K-12) (UniProt P07650). Description: Inhibition of Escherichia coli thymidine phosphorylase at 68.4 to 136.9 uM. A digest of the protocol:
as §1

Assay [8] shares this target. Description: Inhibition of Escherichia coli thymidine phosphorylase at 45 uM. The gist of the method: as §1
For assay [9] the target is unchanged. Description: Inhibition of Escherichia coli thymidine phosphorylase at 103.6 to 207.2 uM. A digest of the protocol: as §1
The target is the same in assay [10]. Description: Inhibition of Escherichia coli thymidine phosphorylase at 106.3 to 212.6 uM. The gist of the method:
as §1

The target is the same in assay [11]. Description: Inhibition of Escherichia coli thymidine phosphorylase at 74 to 148 uM. The gist of the method:
as §1

The source made the active and inactive calls. The calls are words filed in the database; no cut-off is given here.

Sequence of Thymidine phosphorylase (Escherichia coli K-12) (P07650 whole entry, looked up): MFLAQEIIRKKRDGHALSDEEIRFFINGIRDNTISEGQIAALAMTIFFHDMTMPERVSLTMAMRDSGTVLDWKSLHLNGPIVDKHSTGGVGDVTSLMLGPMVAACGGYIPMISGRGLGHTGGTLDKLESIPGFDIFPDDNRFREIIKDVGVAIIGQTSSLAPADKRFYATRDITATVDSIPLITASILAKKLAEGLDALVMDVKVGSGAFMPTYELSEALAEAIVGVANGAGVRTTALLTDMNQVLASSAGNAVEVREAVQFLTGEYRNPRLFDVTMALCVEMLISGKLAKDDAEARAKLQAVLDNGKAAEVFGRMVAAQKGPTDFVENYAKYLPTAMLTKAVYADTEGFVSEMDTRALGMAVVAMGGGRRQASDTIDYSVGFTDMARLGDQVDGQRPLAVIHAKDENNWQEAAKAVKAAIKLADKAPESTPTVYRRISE

Take `Nc1nc[nH]c(=O)c1Br`: in [1], the outcome was inactive. On to `O=c1[nH]c(=O)c2nc[nH]c2[nH]1`, for which, in assay [2], the result was inactive. On to `Cc1nc[nH]c(=O)c1Cl`, for which, in [3], the result was inactive. Consider `O=c1nccc2[nH]ccn12`, for which the outcome in assay [4] was inactive. For `N=C1CCCN1Cc1nc[nH]c(=O)c1Cl`, the outcome in assay [5] and in assay [6] was inactive. For `Nc1[nH]c(=O)ncc1Br`, the outcome in assay [7] was inactive. For `O=c1[nH]c(=S)[nH]c2[nH]ccc12`, the outcome in [8] was inactive. Consider `O=c1[nH]cnc2[nH]ccc12`, for which the outcome in assay [9] was inactive. With `Nc1ncncc1Br`, in assay [10], the outcome was inactive. Regarding `O=c1ncc2cc[nH]c2[nH]1`, the result in [11] was inactive.

These data come from ChEMBL document CHEMBL1156686, “Xanthine oxidase-activated prodrugs of thymidine phosphorylase inhibitors” (Eur J Med Chem, 2008).
